The values below come from ChEMBL document CHEMBL1132259, “Non-peptide GPIIb/IIIa inhibitors. 20. Centrally constrained thienothiophene alpha-sulfonamides are potent, long acting in vivo inhibitors of platelet aggregation” (J Med Chem, 1999).

Assay [1] has as its target T1, Integrin alpha-IIb/beta-3 (Homo sapiens, UniProt P05106+P08514). Description: Displacement of L-762,745 from Fibrinogen Receptor of human platelets by flow cytometry. The gist of the method: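 Resting human gel-filtered platelets at 2 × 10⁶ cells/mL final, incubated 2 h at room temperature with fluorescein-labelled L-762,745 (110 nM final) and competitor at 0.05–1000 nM. Read by flow cytometry (FACScan).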
Background: Flow cytometry measures light scatter and fluorescence of single cells or particles in a stream.
Target sequence in this assay (P05106 27-788 limits assumed): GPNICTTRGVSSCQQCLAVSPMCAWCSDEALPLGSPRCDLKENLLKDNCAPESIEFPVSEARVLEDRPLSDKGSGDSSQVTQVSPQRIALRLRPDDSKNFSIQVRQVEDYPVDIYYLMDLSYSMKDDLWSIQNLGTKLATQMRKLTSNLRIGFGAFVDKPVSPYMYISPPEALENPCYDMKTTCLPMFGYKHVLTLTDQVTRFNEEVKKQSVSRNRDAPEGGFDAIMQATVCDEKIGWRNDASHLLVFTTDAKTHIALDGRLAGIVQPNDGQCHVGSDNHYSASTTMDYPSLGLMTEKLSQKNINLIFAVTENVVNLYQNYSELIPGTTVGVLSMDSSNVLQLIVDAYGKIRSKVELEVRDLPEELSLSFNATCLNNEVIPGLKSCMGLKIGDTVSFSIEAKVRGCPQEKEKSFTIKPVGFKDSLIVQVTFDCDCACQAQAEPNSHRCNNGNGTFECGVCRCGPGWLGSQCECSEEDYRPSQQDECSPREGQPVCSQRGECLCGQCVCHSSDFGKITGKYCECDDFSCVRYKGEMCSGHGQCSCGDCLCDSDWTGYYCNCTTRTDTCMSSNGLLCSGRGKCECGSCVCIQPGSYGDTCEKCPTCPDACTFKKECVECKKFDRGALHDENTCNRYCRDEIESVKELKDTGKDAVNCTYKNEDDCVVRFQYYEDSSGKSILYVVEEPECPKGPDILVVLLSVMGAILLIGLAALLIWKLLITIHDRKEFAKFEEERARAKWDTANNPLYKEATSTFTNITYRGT
Target sequence in this assay (P08514 32-887 limits assumed): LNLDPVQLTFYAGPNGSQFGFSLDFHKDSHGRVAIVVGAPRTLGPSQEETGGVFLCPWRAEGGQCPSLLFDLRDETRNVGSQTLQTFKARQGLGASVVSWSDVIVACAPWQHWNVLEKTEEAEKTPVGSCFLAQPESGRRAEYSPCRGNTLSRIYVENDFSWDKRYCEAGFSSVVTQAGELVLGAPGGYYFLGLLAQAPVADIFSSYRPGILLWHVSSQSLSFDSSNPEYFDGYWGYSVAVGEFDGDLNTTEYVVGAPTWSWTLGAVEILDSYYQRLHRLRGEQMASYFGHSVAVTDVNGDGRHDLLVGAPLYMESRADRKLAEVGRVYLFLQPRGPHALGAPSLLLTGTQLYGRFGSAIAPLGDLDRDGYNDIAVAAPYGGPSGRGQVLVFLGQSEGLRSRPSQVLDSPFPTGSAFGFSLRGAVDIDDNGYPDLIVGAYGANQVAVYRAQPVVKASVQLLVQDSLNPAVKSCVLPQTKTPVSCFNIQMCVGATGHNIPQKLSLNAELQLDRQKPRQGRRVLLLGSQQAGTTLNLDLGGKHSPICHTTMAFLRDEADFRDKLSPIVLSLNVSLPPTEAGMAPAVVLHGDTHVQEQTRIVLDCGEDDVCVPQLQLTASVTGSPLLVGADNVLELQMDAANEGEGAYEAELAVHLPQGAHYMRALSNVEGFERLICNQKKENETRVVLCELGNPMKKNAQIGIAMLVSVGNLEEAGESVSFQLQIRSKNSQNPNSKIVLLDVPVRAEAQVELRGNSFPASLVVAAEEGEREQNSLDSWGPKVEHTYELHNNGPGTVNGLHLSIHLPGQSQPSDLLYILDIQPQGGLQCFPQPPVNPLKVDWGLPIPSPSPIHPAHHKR
Target sequence in this assay (P08514 891-1039 limits assumed): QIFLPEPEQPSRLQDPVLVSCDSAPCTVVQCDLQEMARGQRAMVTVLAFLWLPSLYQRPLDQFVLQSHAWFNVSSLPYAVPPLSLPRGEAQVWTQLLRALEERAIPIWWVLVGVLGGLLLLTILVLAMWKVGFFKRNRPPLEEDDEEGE

In assay [2] the target is T1, Integrin alpha-IIb/beta-3. Description: Inhibition of [125I]L-692884 binding to purified GPIIb/IIIa by silicate scintillation proximity assay(SPA). In kind it is protein-complex assay.
Assay [3] deals with T1, Integrin alpha-IIb/beta-3. As to the kind of experiment: In vitro inhibition of [125I]L-692884 binding to Fibrinogen receptor by silicate scintillation proximity assay(SPA). The class given is protein-complex assay. A general note: SPA uses beads or plates that emit light when radiolabelled molecules are held near them.
Assay [4] deals with T1, Integrin alpha-IIb/beta-3. As to the kind of experiment: Equilibrium dissociation constant was measured from displacement of L-762,745 from Fibrinogen receptor of human platelets by flow cytometry.
Target sequence in this assay (P05106 27-788 limits assumed): as the sequence (P05106 27-788 limits assumed) above
Target sequence in this assay (P08514 32-887 limits assumed): as the sequence (P08514 32-887 limits assumed) above
Target sequence in this assay (P08514 891-1039 limits assumed): as the sequence (P08514 891-1039 limits assumed) above

The term Kd denotes a measure of binding affinity in units of concentration. Read a high Kd as a looser complex. The IC50 is the concentration at which inhibition is half-maximal. A lower IC50 goes with inhibition by little substance.

In assay [1], `CS(=O)(=O)N[C@@H](CNC(=O)c1cc2cc(CCC3CCNCC3)sc2s1)C(=O)O` returned a Kd of 52 nM. The same molecule gave an ED50 in assay [2] of 1.2 nM. As to `O=C(NC[C@H](NS(=O)(=O)c1ccccc1)C(=O)O)c1cc2cc(CCC3CCNCC3)sc2s1`, in assay [3], the IC50 came to 0.03 nM. In assay [4], the Kd is 0.023 nM.

Turning to `CCCCS(=O)(=O)N[C@@H](CNC(=O)c1cc2cc(CCC3CCNCC3)sc2s1)C(=O)O`, in assay [1], binding was put at a Kd of 5.6 nM. Besides, the ED50 in assay [2] was determined as 0.12 nM. Molecule `O=C(NC[C@H](NS(=O)(=O)c1ccc(Cl)cc1)C(=O)O)c1cc2cc(CCC3CCNCC3)sc2s1` had an IC50 in assay [3] of 0.09 nM. The Kd in assay [4] stood at 0.026 nM. Turning to `O=C(O)CCNC(=O)c1ccc2c(c1)C(=O)N(CCC1CCNCC1)C2`, the IC50 in assay [3] worked out at 13 nM. The same molecule registered a Kd in assay [4] of 550 nM.

`CCCCS(=O)(=O)N[C@@H](CNC(=O)c1cc2sc(CCC3CCNCC3)cc2s1)C(=O)O` had a 50% inhibitory concentration (IC50) in assay [3] of 0.21 nM. The Kd in assay [4] was 3 nM.

The molecule `O=C(NC[C@H](NS(=O)(=O)c1cccnc1)C(=O)O)c1ccc2c(c1)C(=O)N(CCC1CCNCC1)C2` came in with a Kd in assay [4] of 2.2 nM. The molecule `O=C(NC[C@H](NS(=O)(=O)c1cccnc1)C(=O)O)c1cc2cc(CCC3CCNCC3)sc2s1` registered an IC50 in assay [3] of 0.047 nM. In assay [4], the equilibrium dissociation constant (Kd) amounted to 0.07 nM. On to `O=C(NC[C@H](NS(=O)(=O)c1cccnc1)C(=O)O)c1cc2cc(C3CCNCC3)sc2s1`, for which, in assay [3], the IC50 amounted to 0.45 nM. The molecule also came in with a Kd in assay [4] of 22 nM. With `CCOCCS(=O)(=O)N[C@@H](CNC(=O)c1cc2cc(CCC3CCNCC3)sc2s1)C(=O)O`, the dissociation constant (Kd) in assay [1] is 1.2 nM. Besides, the ED50 in assay [2] was determined as 0.13 nM. In turn, `CCOCCS(=O)(=O)N[C@@H](CNC(=O)c1cc2sc(CCC3CCNCC3)cc2s1)C(=O)O` gave a Kd in assay [1] of 1.1 nM. The molecule also returned an ED50 in assay [2] of 0.27 nM.

The molecule `O=C(NC[C@H](NS(=O)(=O)c1cccnc1)C(=O)O)c1cc2sc(CCC3CCNCC3)cc2s1` had a dissociation constant Kd in assay [1] of 0.08 nM. In assay [2], this molecule returned an ED50 of 0.11 nM. In assay [3], `O=C(NC[C@H](NS(=O)(=O)c1cccs1)C(=O)O)c1cc2cc(CCC3CCNCC3)sc2s1` had a 50% inhibitory concentration (IC50) of 0.04 nM. In addition, binding in assay [4] was characterised by a dissociation constant (Kd) of 0.15 nM. The molecule `O=C(NC[C@H](NS(=O)(=O)c1cccs1)C(=O)O)c1cc2sc(CCC3CCNCC3)cc2s1` returned a half-maximal inhibitory concentration (IC50) in assay [3] of 0.04 nM. Besides, binding in assay [4] was characterised by a dissociation constant (Kd) of 0.092 nM. In assay [4], `O=C(NCC(NS(=O)(=O)c1cccnc1)C(=O)O)c1cc2cc(CCC3CCNCC3)sc2s1` (single isomer, unassigned) had a Kd of 28 nM. Further, the ED50 in assay [2] is 0.47 nM.

Consider `O=C(NC[C@H](NS(=O)(=O)c1cccnc1)C(=O)O)c1cc2cc(CCCC3CCNCC3)sc2s1`, for which the concentration for half-maximal inhibition (IC50) in assay [3] amounted to 0.07 nM. The Kd in assay [4] turned out to be 17 nM. With `O=C(NC[C@H](NS(=O)(=O)c1ccccc1)C(=O)O)c1cc2sc(CCC3CCNCC3)cc2s1`, the Kd in assay [4] came out at 0.15 nM.
